What is called zone of inhibition is the extent of the growth-free halo in a diffusion test. Low values mean a weaker effect on the plate, high ones a stronger effect on the plate.

One data set is described as follows: Cytotoxicity. Particulars: red blood cell suspension (4% RBC from defibrinated blood), pH 7. Format: cell-based.
The test system of data set [1] is C. neoformans MTCC4424. Put plainly: Broth microdilution MIC/MFC, MTCC4424. In kind it is cell-based. Particulars: Cryptococcus neoformans; for MFC: MTCC4424. (Broth dilution looks for growth in wells or tubes with falling amounts of substance.)
Data set [2] has as its system C. neoformans MTCC4424. As to the kind of experiment: Disc diffusion assay, MTCC4424. Format: cell-based, Cryptococcus neoformans. Particulars: 37°C, 48 h, mean±SD; for Diameter of zone of inhibition: 10 μL of essential oil or active compound per disc. An outline of the steps: (§1)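 Per CLSI M44-A2, modified. Strains were kept on SDA slants at 4°C and subcultured in SDB before use. 100 µl of cell suspension (1.5 × 10^8 cfu/ml) was spread on SDA. Plates got antifungal drug discs (10–20 µg/disc) or 8 mm paper discs soaked with 10 µl of oil or test compound, then incubated at 37°C for 48 h. Inhibition-zone diameter (mm) was recorded in triplicate as mean ± SD.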

For data set [3], the system named is Cryptococcus neoformans test strains (CN and CN MTCC4424). Put plainly: Disc diffusion, text statements for both test strains. In kind it is cell-based. Particulars: oils/compounds, against the test strains. The gist of the method:
as §1
For orientation: A growth-free zone around the sample is the usual read-out of agar diffusion tests.

The subject of data set [4] is C. neoformans (clinical isolate CN). As to the kind of experiment: Broth microdilution MIC/MFC, clinical isolate CN. In kind it is cell-based. Particulars: Cryptococcus neoformans.
For data set [5] the test system is unchanged. Put plainly: Disc diffusion assay, clinical isolate CN. In kind it is cell-based, Cryptococcus neoformans. Particulars: 37°C, 48 h, mean±SD; for Diameter of zone of inhibition: 10 μL of essential oil or active compound per disc. An outline of the steps:
as §1

Data set [6] relates to Cryptococcus neoformans test strains (CN and CN MTCC4424). As to the kind of experiment: Broth microdilution, text statements for both test strains. In kind it is cell-based.
Data set [7] relates to CN and CN MTCC4424 strains. Put plainly: Checkerboard test, text statements for both test strains. Format: cell-based, Cryptococcus neoformans. Particulars: for Interaction with fluconazole: checkerboard, CN and CN MTCC4424.
A further data set relates to C. neoformans CN. Put plainly: Checkerboard microtiter test with fluconazole, CN. Format: cell-based, Cryptococcus neoformans. Particulars: for MIC: Cryptococcus neoformans, 48 h, read-out: MIC of agent alone; for Lowering of own MIC: in combination with fluconazole, against CN.
The subject of data set [8] is C. neoformans MTCC4424. As to the kind of experiment: Checkerboard microtiter test with fluconazole, MTCC4424. Format: cell-based, Cryptococcus neoformans. Particulars: for MIC: Cryptococcus neoformans, MTCC4424, 48 h, read-out: MIC of agent alone.
In a further data set the test system is red blood cell (RBC). Put plainly: Cytotoxicity. In kind it is cell-based. Particulars: 0.1% (v/v) Triton X-100.
Setting [9] is: Cryptococcus neoformans, MTCC4424, read-out: MIC, oils/compounds, against the test strains.
The mark [10] stands for this setting: oils/compounds, against the test strains.
[11] abbreviates: CD-FLC combination (cinnamaldehyde + fluconazole).
The mark [12] stands for this setting: EL-FLC combination (eugenol + fluconazole).

In brackets after ≈: the same amount, converted by molar mass. Entries after “also recorded” stand apart in the source; their conditions may differ. Where two headings read alike, the source gives them in different places.

On to `CC(C)=CCCC(C)=CC=O` (mixture of isomers) [CT, Citral], for which, in the data set “Cytotoxicity”, the hemolysis at 2 h, 25 μg/mL was found to be 1.78 ± 0.16%; the hemolysis at 2 h, 50 μg/mL was 2.86 ± 0.15%; the hemolysis at 2 h, 100 μg/mL is 3.8 ± 0.18%; the hemolysis at 2 h, 200 μg/mL was 4.29 ± 0.12%. In “Cytotoxicity”, this molecule registered a hemolysis at 2 h, 400 μg/mL of 4.51 ± 0.13%; a hemolysis at 2 h, 800 μg/mL of 5.98 ± 0.21%; a hemolysis at 2 h, 1600 μg/mL of 6.96 ± 0.1%; a hemolysis at 2 h, 3200 μg/mL of 17.6 ± 1.04%. For the same molecule, the MIC with C. neoformans MTCC4424 [1] (MTCC4424, 24 h) is 1600 µg/mL. For the same molecule, in the data set with C. neoformans MTCC4424 [2], the “Diameter of zone of inhibition” value is given as 22.66±1.24 mm. In addition, in data set [3], the “zone of inhibition” value is listed as above 15 mm. Also, the MIC in data set [4] (24 h) amounted to 800 µg/mL. Moreover, the “Diameter of zone of inhibition” value in data set [5] is listed as 25.33±2.05 mm. The MIC in data set [6] (setting [9]) lay within 400 to 1600 µg/mL. Besides, the “MIC” value in data set [6] (setting [10]) was in the range of 400 to 1600 µg/mL. For the same molecule, in data set [7], the “Reduction of MICs in combination with fluconazole” value (shortened to “Reduction of MICs in combination”) is recorded as “up to 8 fold” and the “Interaction with fluconazole” value was “less synergistic; also recorded: synergy”.
On to `O=C/C=C/c1ccccc1` [CD, Cinnamaldehyde], for which, in “Cytotoxicity”, the hemolysis at 2 h, 25 μg/mL was 1.84 ± 0.19%; the hemolysis at 2 h, 50 μg/mL is 2.87 ± 0.07%; the hemolysis at 2 h, 100 μg/mL was found to be 3.39 ± 0.12%; the hemolysis at 2 h, 200 μg/mL stood at 3.96 ± 0.05%. In the data set “Cytotoxicity”, the hemolysis at 2 h, 400 μg/mL is 4.4 ± 0.17%; the hemolysis at 2 h, 800 μg/mL was 5.06 ± 0.2%; the hemolysis at 2 h, 1600 μg/mL was 6.22 ± 0.19%; the hemolysis at 2 h, 3200 μg/mL is 18.1 ± 0.4%. Besides, the MIC against C. neoformans MTCC4424 [1] (MTCC4424, 24 h) is 100 µg/mL (≈ 757 µM). Also, the “Diameter of zone of inhibition” value in the data set on C. neoformans MTCC4424 [2] is 45.66±2.49 mm. In the data set on C. neoformans CN (setting [11]), the “MIC of agent in combination” value worked out at 12.50 µg/mL. Besides, in the data set with C. neoformans CN, the MIC turned out to be 100 µg/mL and the “Lowering of own MIC” value turned out to be 8 folds. For the same molecule, the “zone of inhibition” value in data set [3] is on record as above 15 mm. For the same molecule, the MIC in [4] (24 h) is 100 µg/mL (≈ 757 µM). The “MIC of agent in combination” value with C. neoformans MTCC4424 [8] (setting [11]) was found to be 12.50 µg/mL. The MIC with C. neoformans MTCC4424 [8] was 100 µg/mL. Also, the “Diameter of zone of inhibition” value in data set [5] was found to be 48.33±3.39 mm. For the same molecule, the MIC in data set [6] (setting [9]) stood at 100 µg/mL (≈ 757 µM). The “MIC” value in data set [6] (setting [10]) lay within 100 to 200 µg/mL. In data set [7], the “Reduction of MICs in combination” value is recorded as “up to 32 fold” and the “Interaction with fluconazole” value was “synergistic interaction”.
Consider `C=CCc1ccc(O)c(OC)c1` [EL, Eugenol], for which, in the data set “Cytotoxicity”, the hemolysis at 2 h, 25 μg/mL was found to be 1.65 ± 0.14%; the hemolysis at 2 h, 50 μg/mL stood at 1.98 ± 0.09%; the hemolysis at 2 h, 100 μg/mL was 3.02 ± 0.08%; the hemolysis at 2 h, 200 μg/mL amounted to 3.72 ± 0.16%. In “Cytotoxicity”, this molecule had a hemolysis at 2 h, 400 μg/mL of 4.26 ± 0.16%; a hemolysis at 2 h, 800 μg/mL of 4.78 ± 0.25%; a hemolysis at 2 h, 1600 μg/mL of 5.6 ± 0.63%; a hemolysis at 2 h, 3200 μg/mL of 19 ± 0.3%. For the same molecule, the MIC with C. neoformans MTCC4424 [1] (MTCC4424, 24 h) was determined as 200 µg/mL (≈ 1220 µM). In the data set with C. neoformans MTCC4424 [2], the “Diameter of zone of inhibition” value worked out at 40.33±1.69 mm. Also, in the data set on C. neoformans CN, the MIC amounted to 200 µg/mL and the “Lowering of own MIC” value was 8 folds. For the same molecule, in the data set with C. neoformans CN (setting [12]), the “MIC of agent in combination” value is 12.50 µg/mL. In the data set with C. neoformans CN (combination with fluconazole), the FICI stood at 0.187. The “zone of inhibition” value in data set [3] is above 15 mm. The molecule also showed an MIC in data set [4] (24 h) of 200 µg/mL (≈ 1220 µM). Besides, the MIC in the data set on C. neoformans MTCC4424 [8] amounted to 200 µg/mL. In addition, in the data set with C. neoformans MTCC4424 [8] (setting [12]), the “MIC of agent in combination” value is 12.50 µg/mL. The “Diameter of zone of inhibition” value in data set [5] turned out to be 22.66±1.24 mm. Moreover, in data set [6] (setting [9]), the MIC amounted to 200 µg/mL (≈ 1220 µM). Moreover, the “MIC” value in [6] (setting [10]) is 100 to 200 µg/mL. Further, in data set [7], the “Reduction of MICs in combination” value is “up to 32 fold” and the “Interaction with fluconazole” value is “synergistic interaction”.
For the molecule `OC(Cn1cncn1)(Cn1cncn1)c1ccc(F)cc1F` [FLC, Fluconazole, reference compound], the MFC with C. neoformans MTCC4424 [1] is 32 µg/mL (≈ 104 µM); in data set [4], 256 µg/mL (≈ 836 µM). Besides, the MIC with C. neoformans MTCC4424 [1] (MTCC4424, 48 h) was found to be 8 µg/mL (≈ 26.1 µM); with C. neoformans CN it was 128 µg/mL; in data set [4] (48 h), 128 µg/mL (≈ 418 µM); with C. neoformans MTCC4424 [8] it was 8 µg/mL. Further, in the data set with C. neoformans MTCC4424 [2] (antifungal drugs 10 μg/disc), the “Diameter of the zone of inhibition” value came to 14.33±1.24 mm. Further, the “MIC of agent in combination” value with C. neoformans CN (setting [11]) came out at 8 µg/mL; in the data set on C. neoformans CN (setting [12]), 8 µg/mL; in the data set with C. neoformans MTCC4424 [8] (setting [11]), 1 µg/mL; in the data set on C. neoformans MTCC4424 [8] (setting [12]), 1 µg/mL. Besides, the “Reduction of MICs in combination” value in [7] was “up to 32 fold”.
In the data set “Cytotoxicity”, `CC(C)=CCC/C(C)=C/CO` [GR, Geraniol] came in with a hemolysis at 2 h, 25 μg/mL of 1.33 ± 0.17%; a hemolysis at 2 h, 50 μg/mL of 2.16 ± 0.25%; a hemolysis at 2 h, 100 μg/mL of 2.31 ± 0.26%; a hemolysis at 2 h, 200 μg/mL of 2.87 ± 0.23%. Besides, in “Cytotoxicity”, the hemolysis at 2 h, 400 μg/mL was 3.36 ± 0.18%; the hemolysis at 2 h, 800 μg/mL was determined as 3.85 ± 0.11%; the hemolysis at 2 h, 1600 μg/mL is 4.74 ± 0.34%; the hemolysis at 2 h, 3200 μg/mL was 14.3 ± 0.23%. Moreover, the MIC in the data set with C. neoformans MTCC4424 [1] (MTCC4424, 24 h) is 800 µg/mL (≈ 5190 µM). Also, the “Diameter of zone of inhibition” value with C. neoformans MTCC4424 [2] turned out to be 19.33±1.24 mm. Besides, the “zone of inhibition” value in [3] is given as above 15 mm. Moreover, in [4] (24 h), the MIC stood at 400 µg/mL (≈ 2590 µM). For the same molecule, the “Diameter of zone of inhibition” value in data set [5] is given as 19.33±1.24 mm. In addition, the MIC in data set [6] (setting [9]) lay within 400 to 1600 µg/mL (≈ 2590 to 10400 µM). The “MIC” value in data set [6] (setting [10]) lay within 400 to 1600 µg/mL. Further, in data set [7], the “Reduction of MICs in combination” value is “up to 8 fold” and the “Interaction with fluconazole” value is “synergy”.
With `CCC(C)n1ncn(-c2ccc(N3CCN(c4ccc(OCC5COC(Cn6cncn6)(c6ccc(Cl)cc6Cl)O5)cc4)CC3)cc2)c1=O` (stereo not drawn) [ITC, Itraconazole], the MFC against C. neoformans MTCC4424 [1] worked out at 256 µg/mL (≈ 363 µM); in data set [4] it was 128 µg/mL (≈ 181 µM). Moreover, the MIC was determined as 128 µg/mL (≈ 181 µM) in the data set on C. neoformans MTCC4424 [1] (MTCC4424, 48 h) and 64 µg/mL (≈ 90.7 µM) in [4] (48 h). Also, the “MIC range (resistance to azoles)” value in [6] (antifungal drugs, both test strains) is 64 to 256 µg/mL.
Regarding `CC(=O)N1CCN(c2ccc(OCC3COC(Cn4ccnc4)(c4ccc(Cl)cc4Cl)O3)cc2)CC1` (stereo not drawn) [KTC, Ketoconazole], the MFC turned out to be 128 µg/mL (≈ 241 µM) in the data set with C. neoformans MTCC4424 [1] and 0.5 µg/mL (≈ 0.941 µM) in data set [4]. The MIC worked out at 64 µg/mL (≈ 120 µM) against C. neoformans MTCC4424 [1] (MTCC4424, 48 h) and 0.25 µg/mL (≈ 0.47 µM) in data set [4] (48 h). Moreover, the “Diameter of the zone of inhibition” value in data set [5] (antifungal drugs 10 μg/disc) was determined as 19.33±1.24 mm.
Take Triton X-100 [reference compound]: the “hemolysis (positive control)” value in the data set on red blood cell (RBC) worked out at 100%.

(Values after article PMC11364305 (Annals of African Medicine, 2024).)
